{
  "source": "ChEMBL document CHEMBL2321743",
  "about": "“Novel hybrid-type antimicrobial agents targeting the switch region of bacterial RNA polymerase” (ACS Med Chem Lett, 2013)",
  "key": {"Serratia marcescens": {"test_system": "Serratia marcescens", "experiment": "Antibacterial activity against Serratia marcescens ATCC 13880 after 24 hrs by broth microdilution method", "type": "functional", "conditions": "ATCC 13880, 24 h"}, "Pseudomonas aeruginosa": {"test_system": "Pseudomonas aeruginosa", "experiment": "Antibacterial activity against Pseudomonas aeruginosa ATCC 27853 after 24 hrs by broth microdilution method", "type": "functional", "conditions": "ATCC 27853, 24 h"}, "Candida albicans": {"test_system": "Candida albicans", "experiment": "Antifungal activity against Candida albicans ATCC 10231 after 48 hrs by broth microdilution method", "type": "functional", "conditions": "ATCC 10231, 48 h"}, "Micrococcus luteus": {"test_system": "Micrococcus luteus", "experiment": "Antibacterial activity against Micrococcus luteus ATCC 9341 after 24 hrs by broth microdilution method", "type": "functional", "conditions": "ATCC 9341, 24 h"}, "Bacillus spizizenii [1]": {"test_system": "Bacillus spizizenii", "experiment": "Antibacterial activity against Bacillus subtilis ATCC 6633 after 24 hrs by broth microdilution method", "type": "functional", "conditions": "ATCC 6633, 24 h"}, "Enterococcus faecalis": {"test_system": "Enterococcus faecalis", "experiment": "Antibacterial activity against Enterococcus faecalis ATCC 29212 after 24 hrs by broth microdilution method", "type": "functional", "conditions": "ATCC 29212, 24 h"}, "Bacillus spizizenii [2]": {"test_system": "Bacillus spizizenii", "experiment": "Antibacterial activity against Bacillus subtilis ATCC 6633 at 30 ug/disk after 12 hrs by paper disk diffusion assay", "type": "functional", "conditions": "for zone of inhibition at 30 µg/disc: ATCC 6633, 12 h, read-out: DIZ", "summary_of_the_method": "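Test compounds dissolved in MeOH and applied to paper disks at 30 μg/disk against Bacillus subtilis. Read-out is the diameter of the zone of complete growth inhibition.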"}, "Staphylococcus aureus": {"test_system": "Staphylococcus aureus", "experiment": "Antibacterial activity against Staphylococcus aureus ATCC 29213 after 24 hrs by broth microdilution method", "type": "functional", "conditions": "ATCC 29213, 24 h"}, "[3]": {"experiment": "Inhibition of Escherichia coli RNA polymerase after 1 hr by fluorescence assay", "summary_of_the_method": "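Assay uses E. coli RNA polymerase. IC50 is taken from three independent dose–response curves, each point measured in duplicate, and reported as mean ± SEM.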"}, "Escherichia coli": {"test_system": "Escherichia coli", "experiment": "Antibacterial activity against Escherichia coli ATCC 25922 after 24 hrs by broth microdilution method", "type": "functional", "conditions": "ATCC 25922, 24 h"}},
  "note": "pIC50: −log10 of the molar value. The source made the active and inactive calls. No cut-off for these calls is given here.",
  "data": [
    {"smiles": "CO[C@H]1/C=C/O[C@@]2(C)Oc3c(C)c(O)c4c(O)c(c(/C=N/N5CCN(C)CC5)c(O)c4c3C2=O)NC(=O)/C(C)=C\\C=C\\[C@H](C)[C@H](O)[C@@H](C)[C@@H](O)[C@@H](C)[C@H](OC(C)=O)[C@@H]1C", "note": "[RIFAMPIN]", "values": [
      {"measurement": "MIC", "setting": "Serratia marcescens", "result": 32, "unit": "µg/mL"},
      {"measurement": "MIC", "setting": "Pseudomonas aeruginosa", "result": 32, "unit": "µg/mL"},
      {"measurement": "MIC", "setting": "Candida albicans", "result": "≥ 256", "unit": "µg/mL"},
      {"measurement": "MIC", "setting": "Micrococcus luteus", "result": "≤ 0.125", "unit": "µg/mL"},
      {"measurement": "MIC", "setting": "Bacillus spizizenii [1]", "result": "≤ 0.125", "unit": "µg/mL"},
      {"measurement": "MIC", "setting": "Enterococcus faecalis", "result": 1, "unit": "µg/mL"},
      {"measurement": "zone of inhibition at 30 µg/disc", "setting": "Bacillus spizizenii [2]", "result": 25, "unit": "mm"},
      {"measurement": "MIC", "setting": "Staphylococcus aureus", "result": 0.5, "unit": "µg/mL"},
      {"measurement": "pIC50", "setting": "[3]", "result": 7.10},
      {"measurement": "MIC", "setting": "Escherichia coli", "result": 8, "unit": "µg/mL"}
    ]},
    {"smiles": "O=C(CCCCCCCO)Nc1c2sscc-2[nH]c1=O", "values": [
      {"measurement": "zone of inhibition at 30 µg/disc", "setting": "Bacillus spizizenii [2]", "result": 9, "unit": "mm"}
    ]},
    {"smiles": "CCCC/C(C)=C/C=C(\\C)C(=O)c1c(O)cc(C(C)CC/C=C/NC(=O)OC)oc1=O", "note": "(racemic)", "values": [
      {"measurement": "diameter of the inhibition zone (DIZ)", "setting": "Bacillus spizizenii [2]", "result": "Active"}
    ]},
    {"smiles": "Cc1cc(O)c(C(=O)CCCCCCCC(=O)Nc2c3sscc-3[nH]c2=O)c(=O)o1", "values": [
      {"measurement": "MIC", "setting": "Serratia marcescens", "result": "≥ 256", "unit": "µg/mL"},
      {"measurement": "MIC", "setting": "Pseudomonas aeruginosa", "result": 128, "unit": "µg/mL"},
      {"measurement": "MIC", "setting": "Candida albicans", "result": "≥ 256", "unit": "µg/mL"},
      {"measurement": "MIC", "setting": "Micrococcus luteus", "result": 1, "unit": "µg/mL"},
      {"measurement": "MIC", "setting": "Bacillus spizizenii [1]", "result": 16, "unit": "µg/mL"},
      {"measurement": "MIC", "setting": "Enterococcus faecalis", "result": 4, "unit": "µg/mL"},
      {"measurement": "zone of inhibition at 30 µg/disc", "setting": "Bacillus spizizenii [2]", "result": 15, "unit": "mm"},
      {"measurement": "MIC", "setting": "Staphylococcus aureus", "result": 4, "unit": "µg/mL"},
      {"measurement": "pIC50", "setting": "[3]", "result": 4.85},
      {"measurement": "MIC", "setting": "Escherichia coli", "result": "≥ 256", "unit": "µg/mL"}
    ]},
    {"smiles": "CCCCCCCCC(=O)c1c(O)cc(CCCCCC(=O)O)oc1=O", "values": [
      {"measurement": "diameter of the inhibition zone (DIZ)", "setting": "Bacillus spizizenii [2]", "result": "Active"}
    ]},
    {"smiles": "CCCC/C(C)=C/C=C(\\C)C(=O)c1c(O)cc([C@H](C)CC/C=C/NC(=O)OC)oc1=O", "note": "[MYXOPYRONIN B]", "values": [
      {"measurement": "pIC50", "setting": "[3]", "result": 4.62}
    ]},
    {"smiles": "Cc1cc(O)c(C(=O)NCCCCCCC(=O)O)c(=O)o1", "values": [
      {"measurement": "diameter of the inhibition zone (DIZ)", "setting": "Bacillus spizizenii [2]", "result": "inactive"}
    ]},
    {"smiles": "Cc1cc(O)c(C(=O)CCCCC(=O)Nc2c3sscc-3[nH]c2=O)c(=O)o1", "values": [
      {"measurement": "MIC", "setting": "Serratia marcescens", "result": 128, "unit": "µg/mL"},
      {"measurement": "MIC", "setting": "Pseudomonas aeruginosa", "result": 64, "unit": "µg/mL"},
      {"measurement": "MIC", "setting": "Candida albicans", "result": 128, "unit": "µg/mL"},
      {"measurement": "MIC", "setting": "Micrococcus luteus", "result": 8, "unit": "µg/mL"},
      {"measurement": "MIC", "setting": "Bacillus spizizenii [1]", "result": 64, "unit": "µg/mL"},
      {"measurement": "MIC", "setting": "Enterococcus faecalis", "result": 16, "unit": "µg/mL"},
      {"measurement": "zone of inhibition at 30 µg/disc", "setting": "Bacillus spizizenii [2]", "result": 14, "unit": "mm"},
      {"measurement": "MIC", "setting": "Staphylococcus aureus", "result": 64, "unit": "µg/mL"},
      {"measurement": "pIC50", "setting": "[3]", "result": "< 2.70"},
      {"measurement": "MIC", "setting": "Escherichia coli", "result": 128, "unit": "µg/mL"}
    ]},
    {"smiles": "C=CCCCc1cc(O)c(C(=O)CCCCCCC(=O)O)c(=O)o1", "values": [
      {"measurement": "diameter of the inhibition zone (DIZ)", "setting": "Bacillus spizizenii [2]", "result": "inactive"}
    ]},
    {"smiles": "CCC(=O)c1c(O)cc(CCCC(=O)Nc2c3sscc-3[nH]c2=O)oc1=O", "values": [
      {"measurement": "diameter of the inhibition zone (DIZ)", "setting": "Bacillus spizizenii [2]", "result": "inactive"}
    ]},
    {"smiles": "Cc1cc(O)c(C(=O)CCCCCCCC(=O)N2CCCCC2)c(=O)o1", "values": [
      {"measurement": "diameter of the inhibition zone (DIZ)", "setting": "Bacillus spizizenii [2]", "result": "inactive"}
    ]},
    {"smiles": "Cc1cc(O)c(C(=O)CCCCCCC(=O)NC2=C3SS(=O)(=O)C=C3NC2=O)c(=O)o1", "values": [
      {"measurement": "diameter of the inhibition zone (DIZ)", "setting": "Bacillus spizizenii [2]", "result": "inactive"}
    ]},
    {"smiles": "CCC(=O)c1c(O)cc(C)oc1=O", "values": [
      {"measurement": "diameter of the inhibition zone (DIZ)", "setting": "Bacillus spizizenii [2]", "result": "inactive"}
    ]},
    {"smiles": "CCCCCCCCC(=O)c1c(O)cc(C)oc1=O", "values": [
      {"measurement": "MIC", "setting": "Serratia marcescens", "result": 128, "unit": "µg/mL"},
      {"measurement": "MIC", "setting": "Pseudomonas aeruginosa", "result": 128, "unit": "µg/mL"},
      {"measurement": "MIC", "setting": "Candida albicans", "result": 64, "unit": "µg/mL"},
      {"measurement": "MIC", "setting": "Micrococcus luteus", "result": 2, "unit": "µg/mL"},
      {"measurement": "MIC", "setting": "Bacillus spizizenii [1]", "result": 8, "unit": "µg/mL"},
      {"measurement": "MIC", "setting": "Enterococcus faecalis", "result": 4, "unit": "µg/mL"},
      {"measurement": "zone of inhibition at 30 µg/disc", "setting": "Bacillus spizizenii [2]", "result": 12, "unit": "mm"},
      {"measurement": "MIC", "setting": "Staphylococcus aureus", "result": 8, "unit": "µg/mL"},
      {"measurement": "pIC50", "setting": "[3]", "result": "< 2.70"},
      {"measurement": "MIC", "setting": "Escherichia coli", "result": 128, "unit": "µg/mL"}
    ]},
    {"smiles": "Cc1cc(O)c(C(=O)CCCCCCC(=O)O)c(=O)o1", "values": [
      {"measurement": "diameter of the inhibition zone (DIZ)", "setting": "Bacillus spizizenii [2]", "result": "inactive"}
    ]},
    {"smiles": "Cc1cc(O)c(C(=O)CCCCCCC(=O)Nc2c3sscc-3[nH]c2=O)c(=O)o1", "values": [
      {"measurement": "zone of inhibition at 30 µg/disc", "setting": "Bacillus spizizenii [2]", "result": 11, "unit": "mm"}
    ]},
    {"smiles": "Cc1cc(O)c(C(=O)NCCCCCCC(=O)Nc2c3sscc-3[nH]c2=O)c(=O)o1", "values": [
      {"measurement": "diameter of the inhibition zone (DIZ)", "setting": "Bacillus spizizenii [2]", "result": "Active"}
    ]},
    {"smiles": "C=CCCCC(=O)c1c(O)cc(C)oc1=O", "values": [
      {"measurement": "zone of inhibition at 30 µg/disc", "setting": "Bacillus spizizenii [2]", "result": 9, "unit": "mm"}
    ]},
    {"smiles": "CCCCCCCCC(=O)c1c(O)cc(CCCCCC(=O)Nc2c3sscc-3[nH]c2=O)oc1=O", "values": [
      {"measurement": "zone of inhibition at 30 µg/disc", "setting": "Bacillus spizizenii [2]", "result": 9, "unit": "mm"}
    ]},
    {"smiles": "C=CCCCc1cc(O)c(C(=O)CCCCCCC(=O)Nc2c3sscc-3[nH]c2=O)c(=O)o1", "values": [
      {"measurement": "zone of inhibition at 30 µg/disc", "setting": "Bacillus spizizenii [2]", "result": 10, "unit": "mm"}
    ]}
  ]
}
